Results reported in ChEMBL document CHEMBL5143661, “Efficiency of bis-amidate phosphonate prodrugs” (Bioorg Med Chem Lett, 2022).

What was measured:
[1] = Induction of interferon gamma production in human Vgamma9Vdelta2 T cells pretreated with K562 cells followed by compound washout and cocultured with Vgamma9Vdelta2 T cells and measured after 15 mins by ELISA; assay type: functional, cell-based; details: Vgamma9Vdelta2 T cell
Method in brief: (§1)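 K562 cells loaded with compound over a dose range for 15, 60 or 240 min, washed, then co-cultured with human Vγ9Vδ2 T cells.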

[2] = Induction of interferon gamma production in human Vgamma9Vdelta2 T cells pretreated with K562 cells followed by compound washout and cocultured with Vgamma9Vdelta2 T cells and measured after 240 mins by ELISA; assay type: functional, cell-based; details: Vgamma9Vdelta2 T cell; method in brief: as §1
[3] = Stability of the compound in human K562 cell lysates in lysis buffer assessed as parent compound remaining measured after 4 hrs; assay type: ADME, subcellular; details: k562, 4 h
Method in brief: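 Compound incubated 4 h in K562 cell extract, 5 mg/mL in lysis buffer; percent parent remaining determined (n=2).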

K562 = test: Cytotoxicity against human K562 cells assessed as inhibition of cell growth incubated for 72 hrs; assay type: functional, cell-based; details: K562, 72 h
[4] = Induction of interferon gamma production in human Vgamma9Vdelta2 T cells pretreated with K562 cells followed by compound washout and cocultured with Vgamma9Vdelta2 T cells and measured after 60 mins by ELISA; assay type: functional, cell-based; details: Vgamma9Vdelta2 T cell; method in brief: as §1
[5] = Stability of the compound in 50% plasma (unknown origin) in PBS assessed as parent compound remaining measured after 24 hrs; assay type: ADME, cell-free; details: unidentified
Method in brief: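 Compound incubated 24 h in 50% plasma diluted in phosphate-buffered saline; percent parent remaining determined (n=2).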

[6] = Induction of Vgamma9Vdelta2 T cell proliferation in human peripheral blood; assay type: functional, cell-based

Structure (SMILES): C/C(=C\CCP(=O)(OCOC(=O)C(C)(C)C)OCOC(=O)C(C)(C)C)CO
- EC50 [1]: 0.043 µM
- EC50 [2]: 0.024 µM
- Stability [3]: 0%
- IC50 (K562): > 100 µM
- EC50 [4]: 0.03 µM

Structure (SMILES): CCOC(=O)[C@H](C)NP(=O)(CCC=C(C)C)N[C@@H](C)C(=O)OCC
- Stability [5]: 70%
- Stability [3]: 31%

Structure (SMILES): CCOC(=O)CNP(=O)(CC/C=C(\C)CO)NCC(=O)OCC
- Stability [5]: 82%
- EC50 [1]: 23 µM
- EC50 [2]: 1.6 µM
- Stability [3]: 57%
- EC50 [6]: 0.043 µM
- IC50 (K562): > 100 µM
- EC50 [4]: 7.2 µM

Structure (SMILES): COC(=O)[C@@H](NP(=O)(CCC=C(C)C)N[C@H](C(=O)OC)C(C)C)C(C)C
- Stability [5]: 99%
- Stability [3]: 85%

Structure (SMILES): CC(C)=CCCP(=O)(N[C@@H](C)C(=O)OC(C)C)N[C@@H](C)C(=O)OC(C)C
- Stability [5]: 90%
- Stability [3]: 79%

Structure (SMILES): CCOC(=O)CNP(=O)(CCC=C(C)C)NCC(=O)OCC
- Stability [5]: 82%
- Stability [3]: 86%

Structure (SMILES): COC(=O)[C@@H](NP(=O)(CC/C=C(\C)CO)N[C@H](C(=O)OC)C(C)C)C(C)C
- Stability [5]: 86%
- EC50 [1]: 14 µM
- EC50 [2]: 1.9 µM
- Stability [3]: 74%
- EC50 [6]: 0.03 µM
- IC50 (K562): 10 µM
- EC50 [4]: 5.7 µM

Structure (SMILES): CCOC(=O)CNP(=O)(CC/C=C(\C)CO)Oc1ccccc1 (racemic)
- EC50 [1]: 1.5 µM
- EC50 [2]: 0.051 µM
- Stability [3]: 86%
- IC50 (K562): > 100 µM
- EC50 [4]: 0.23 µM
